# High-throughput results deposited in PubChem BioAssay by Broad Institute.
# Hits are enriched below; roughly 4% of the tested compounds scored in any of these assays.
# E-sel inducer = E-selectin induction in HUVECs, primary screen, imaging, HUVEC, immunofluorescence imaging, single point; normalized: neutral wells 0, TNF-alpha wells 100; P16581; AID 686992, 2013; activation, % at 7.58 µM; 260,000 compounds, 0.37% hits;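 active = mean E-selectin-positive cell signal at least 10% of the positive control, reached in at least 60% of replicates, without over 20% cell loss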
#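 assay system = HUVEC, human umbilical vein endothelial cells | input = 3,000 HUVEC seeded per well | medium = EGM-2 growth medium on 0.1% gelatin-coated wells | dosing = one compound dose added by pin transfer | signal = immunofluorescence imaging | read-out basis = % PE-positive cells | control set = TNF-alpha, DMSO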
# FN deposit inh = inhibitors of fibronectin matrix deposition, primary screen, AH1F cells, Alexa488-fibronectin fluorescence, plate reader | 350,000 compounds, 0.086% hits | AH1F fibroblasts, overnight | inhibition, % at 12.6 µM;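 active = mean inhibition across replicates of 30% or more, regardless of how many single replicates reach that level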
#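 material = AH1F fibroblast monolayer depositing Alexa488-labelled fibronectin into matrix | amount = 10000 AH1F cells/well | buffer or medium = DMEM plus 2% serum, read in PBS | incubation = 1 h cell adhesion before compound, then overnight fibronectin incubation | detection = fluorescence at 485 nm excitation, 525 nm emission | evaluation = percent inhibition as loss of matrix-bound fibronectin fluorescence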
# FGF22 binding = binders of human FGF22 protein, primary screen, FGF22 synaptogenesis inhibitor project, biophysical, thermal shift, single point | Fibroblast growth factor 22 (Homo sapiens), Q9HCT0 | recombinant FGF22 thermal shift, SYPRO orange fluorescence; percent of sucrose octasulfate shift, DMSO zero | activity (Tm shift, normalised), % at 9.99 µM | 340,000 compounds, 1.5% hits;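 active = mean Tm shift, scaled 0 neutral to 100 positive control, at about 1.3% or above, every replicate too, limit read from the data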
# Target sequence (Q9HCT0 whole entry, looked up): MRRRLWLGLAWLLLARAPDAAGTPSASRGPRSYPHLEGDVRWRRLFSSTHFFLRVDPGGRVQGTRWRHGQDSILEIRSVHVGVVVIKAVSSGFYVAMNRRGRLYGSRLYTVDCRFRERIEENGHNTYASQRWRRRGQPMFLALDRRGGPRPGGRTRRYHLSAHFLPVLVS
# rRNA inh HTS = reduced GFP signal of wild-type E. coli, primary screen, bacterial rRNA inhibitor project, GFP/RFP fluorescence, OD600, single point | E. coli WT GFP vs humanized-ribosome RFP mutants, 24 h; hits give low values; DMSO median 0, no signal -100 | GFP signal change (wild-type ribosome), % (no concentration beside the values) | 350,000 compounds, 1.6% hits | AID 720706, 2013;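 active = significant combined selectivity score with lowered wild-type GFP, culture density cut under 30%, mutant RFP and density less affected; inactive = any of these conditions unmet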
# Statin myotox sup = suppressors of statin myotoxicity in C2C12 myotubes, primary screen, cell-based, single point, plate reader | rescue of ATP level, % at 7.49 µM | C2C12 myotubes + simvastatin, ATP luminescence, 48 h; scaled: DMSO 0, geranylgeraniol control 100 | 330,000 compounds, 0.78% hits;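 active = mean ATP rescue above about 67%, or every replicate alone reaching that limit, limit read from the data, passing the limit was not always enough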;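 also: myotubes were challenged with 10 µM simvastatin during compound exposure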
# SIRT5 inh = SIRT5 desuccinylase inhibitors, primary screen, biochemical, fluorescence imaging, single point, set 5; Purified SirT5, succinyl-peptide AMC, trypsin-coupled fluorescence; inhibition, % at 15 µM; 330,000 compounds, 1.1% hits; AID 652115, 2013; in the data active = inhibition above about 15%
# Target sequence (Q9NXA8 whole entry, looked up): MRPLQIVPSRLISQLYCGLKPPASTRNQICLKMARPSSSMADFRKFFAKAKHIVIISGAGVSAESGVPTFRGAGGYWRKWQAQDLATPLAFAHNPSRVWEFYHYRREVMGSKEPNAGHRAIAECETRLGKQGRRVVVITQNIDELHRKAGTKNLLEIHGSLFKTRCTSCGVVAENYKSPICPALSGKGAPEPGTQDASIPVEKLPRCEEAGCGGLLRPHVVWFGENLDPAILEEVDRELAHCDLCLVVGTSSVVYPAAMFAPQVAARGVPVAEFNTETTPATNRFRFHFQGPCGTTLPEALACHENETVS
# Hits are given with their value; 0 = inactive; - = no result given.
SMILES,E-sel inducer,FN deposit inh,FGF22 binding,rRNA inh HTS,Statin myotox sup,SIRT5 inh
COc1ccc(Cl)cc1NC(=O)CC(C)=O,-,-,-,-,91.7,-
O=C(N[C@H]1CC[C@@H](CC(=O)N2CCOCC2)O[C@H]1CO)c1ccccn1,0,-,0,0,0,0
COc1ccc2[nH]cc(CCNC(=O)C3CC(=O)N(c4ccc(Cl)cc4)C3)c2c1 (centres undefined),-,0,0,-23.8,0,0
Nc1cc(N2CCOCC2)c(Cl)cc1[N+](=O)[O-],0,0,0,-21,-,0
CCn1c(=S)sc2c(=O)n(CC(=O)Nc3ccc(Cl)cc3)c(C)nc21,0,0,0,-19.9,0,0
C[C@@H]1CCCCO[C@@H](CN(C)Cc2ccc(C(=O)O)cc2)[C@@H](C)CN([C@@H](C)CO)C(=O)c2cc(NC(=O)CCC(F)(F)F)ccc2O1,0,-,0,0,-,0
Cc1ccc(N/N=C(\C#N)C(N)=S)cc1C,0,0,44,-33,-,0
Clc1ccc(-c2ccn[nH]2)cc1,-,0,-,0,-,0
O=C(Nc1ccn(Cc2c(F)c(F)cc(F)c2F)n1)c1ccc(COc2ccccc2Cl)cc1,-,-,0,0,-,0
O=C(NC[C@@H]1CC[C@H]2[C@H](CN2C(=O)CN2CCOCC2)O1)NC1CCCCC1,-,-,-,-,-,0
CCn1c(CNc2ccc(Cl)cc2)nnc1SCC#N,56.5,0,0,0,-,0
CCN1C/C(=C/c2ccc(OC)c(O)c2)C(=O)/C(=C/c2ccc(OC)c(O)c2)C1,-,-,0,0,-,0
Cc1noc(C)c1NC(=O)Nc1ccc2c(c1)CC(=O)N([C@H](C)CO)C[C@H](C)[C@H](CN(C)S(=O)(=O)c1cn(C)cn1)O2,0,0,0,0,0,-
C=CCNC(=O)COC(=O)COc1ccc(Cl)cc1C,-,0,-,0,-,17
O=C(Oc1ccc(Oc2ccccc2)cc1)N1CCC(O)CC1,0,0,0,0,0,34.1
CC(C)C#Cc1ccc2c(c1)O[C@H](CN(C)C(=O)c1ccncc1)[C@@H](C)CN([C@@H](C)CO)S2(=O)=O,0,-,0,0,0,0
CN(C)c1cc(N/N=C\c2ccccc2)nc(N(C)C)n1,-,0,43.0,0,-,0
Cc1cc(C)nc(NC(=O)c2ccc(COc3ccccc3Cl)cc2)c1,-,0,44,-24,0,0
COc1ccc(S(=O)(=O)N2CCCCN3[C@@H](CO)[C@H](c4ccc(C#CC(C)C)cc4)[C@@H]3C2)cc1,0,-,0,-46.0,0,15.4
Cc1cc(S(=O)(=O)NCc2cccnc2)ccc1F,-,0,0,0,0,0
COCC(=O)N(C)C[C@@H]1Oc2ncc(C#CC(C)(C)O)cc2C(=O)N([C@@H](C)CO)C[C@@H]1C,0,0,0,0,0,0
O=C(CNC(=O)c1ccc(S(=O)(=O)N2CCCC2)cc1)N/N=C/c1ccccc1Cl,-,0,-,-,-,-
N#C[C@@H]1[C@H](c2ccccc2C2=CCCCC2)[C@H](CO)N1C(=O)c1ccccn1,0,0,0,0,-,0
Cc1ccc(NC(=O)C(OC(=O)c2ccc(O)cc2)c2ccccc2)cc1Cl (centres undefined),-,0,77.6,-,0,0
COc1ccc(-c2nc(N)nc(C)c2-c2ccc(Cl)cc2)c(O)c1,59.3,0,0,0,0,0
SMILES,E-sel inducer,FN deposit inh,FGF22 binding,rRNA inh HTS,Statin myotox sup,SIRT5 inh
Cc1cccc(NC(=O)/C(C#N)=C\c2cc(C)n(-c3ccc(C(=O)O)cc3)c2C)c1,-,0,0,-28,-,0
COc1ccc(S(=O)(=O)Nc2ccc3c(c2)CC(=O)N([C@H](C)CO)C[C@@H](C)[C@@H](CN(C)S(=O)(=O)c2c(C)noc2C)O3)cc1,0,0,0,0,0,0
CN(C)/C=C/C(=O)c1ccc(Cl)s1,0,0,45,0,-,0
COc1ccc(-n2c(SCC(=O)O)nc3sc4c(c3c2=O)CCC4)cc1,0,0,0,0,0,0
C[C@@H]1CN([C@@H](C)CO)C(=O)c2cc(NS(=O)(=O)c3ccccc3)ccc2O[C@@H](C)CCCCO[C@@H]1CN(C)Cc1ccc(C(F)(F)F)cc1,0,0,-,0,-,20
Cc1ccccc1CNCc1cccnc1,-,-,-,-,0,-
CSc1ccccc1OCc1cc(C(=O)N[C@H]2CCCCNC2=O)no1,-,0,0,-19,0,0
CC(C)CCOP(=O)(c1ccc(N(C)C)cc1)C(Nc1ccccc1)c1ccc(N(C)C)cc1 (centres undefined),-,0,0,0,0,0
Cc1ccc(-c2nc(NCc3ccco3)c3ccccc3n2)cc1,-,0,0,0,0,0
C[C@H]1CCCCO[C@H](CN(C)C(=O)CCCN(C)C)[C@@H](C)CN([C@@H](C)CO)C(=O)c2cc(NS(C)(=O)=O)ccc2O1,0,-,0,0,0,0
Fc1ccc(CN2C3CN(CC(F)(F)F)CC2C3c2ccc(Br)cc2)cc1 (centres undefined),-,0,-,0,-,-
CC(C)NC(=O)Nc1cccc2c1O[C@@H](CN(C)S(C)(=O)=O)[C@@H](C)CN(C)C2=O,-,0,-,0,-,-
COc1ccccc1NC(=O)N[C@H]1CC[C@@H](CCn2cc(-c3ccccc3)nn2)O[C@H]1CO,0,-,0,0,0,0
CCn1c(SCC(=O)NCc2cccs2)nnc1-c1ccncc1,-,-,-,0,0,0
CC12C(=O)N(c3nccs3)C(=O)C1(C)C1CCC2O1 (centres undefined),0,0,43.1,0,0,-
C[C@@H]1CN([C@H](C)CO)C(=O)c2cccc(NC(=O)Nc3ccc4c(c3)OCO4)c2O[C@@H]1CN(C)S(=O)(=O)c1cn(C)cn1,0,0,0,0,0,16.2
CCOc1ccc2ccccc2c1C(=O)N1CCN(c2ccccc2)CC1,-,-,0,0,0,19
Cc1cc(-c2onc3ccc(Cl)cc23)ccc1O,-,0,0,-31.4,0,0
C[C@@H]1CCCCO[C@H](CN(C)Cc2ccc(C(F)(F)F)cc2)[C@@H](C)CN([C@H](C)CO)C(=O)c2cc(NC(=O)Cc3ccccc3)ccc2O1,0,-,0,0,0,-
